In ChEMBL document CHEMBL2176870 (J Med Chem, 2012):
Converted amounts (≈) assume the structure as drawn.

Experiments:
[1] = Cytotoxicity against human HepG2 cells; assay type: cell-based; details: read-out: ED50 (the source's name)
Escherichia coli = assay: Antibacterial activity against Escherichia coli C7 after 18 hrs by broth microdilution method; assay type: functional; details: C7, 18 h
Streptococcus pneumoniae = assay: Antibacterial activity against Streptococcus pneumoniae D39 after 18 hrs by broth microdilution method; assay type: functional; details: D39, 18 h
Outline: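 CLSI broth microdilution with 2-fold dilutions from 0.06 to 64 μg/mL. Cation-adjusted Mueller–Hinton broth with 2.5% lysed horse blood, inoculum 5 × 10^5 CFU/mL, grown at 35 °C for 18 h in 5% CO2. MIC is the lowest concentration showing no visible growth.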

[2] = biological target: T1, Enoyl-[acyl-carrier-protein] reductase [NADPH] FabI (Staphylococcus aureus, UniProt Q6GI75); assay: Inhibition of Staphylococcus aureus recombinant FabI using trans-2-octenoyl N-acetylcysteamine thioester as substrate preincubated for 60 mins
T1 sequence (Q6GI75 whole entry): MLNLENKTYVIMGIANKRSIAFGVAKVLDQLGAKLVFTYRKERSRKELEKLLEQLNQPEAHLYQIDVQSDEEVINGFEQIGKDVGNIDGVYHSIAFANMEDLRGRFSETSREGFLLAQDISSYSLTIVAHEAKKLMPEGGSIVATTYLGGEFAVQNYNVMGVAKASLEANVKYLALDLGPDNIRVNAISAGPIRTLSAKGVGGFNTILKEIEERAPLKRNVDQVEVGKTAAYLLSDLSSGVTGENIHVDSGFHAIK
Outline: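 Recombinant S. aureus FabI (2 nM) in 50 mM ADA pH 6.5, 1 mM DTT, 0.006% Triton X-100, 50 mM NaCl. Preincubated 60 min at room temperature with 40 μM NADPH, 10 μM NADP+ and inhibitor in DMSO. Reaction started with 100 μM t-o-NAC. Inhibition versus untreated samples; IC50 by Langmuir fit.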

Staphylococcus aureus = assay: Antibacterial activity against Staphylococcus aureus CIP54.146 after 18 hrs by broth microdilution method; assay type: functional; details: CIP54.146, 18 h
Outline: (§1)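 CLSI broth microdilution with serial 2-fold dilutions from 0.06 to 64 μg/mL. Cation-adjusted Mueller–Hinton broth, inoculum 5 × 10^5 CFU/mL, incubated at 35 °C for 18 h. MIC taken as the lowest concentration with no visible growth.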

Enterococcus faecalis = assay: Antibacterial activity against Enterococcus faecalis ATCC 29212 after 18 hrs by broth microdilution method; assay type: functional; details: ATCC 29212, 18 h; outline: as §1
[3] = biological target: T2, Enoyl-[acyl-carrier-protein] reductase [NADH] FabI (Escherichia coli K-12, UniProt P0AEK4); assay: Inhibition of Escherichia coli FabI using crotonoyl-CoA as substrate preincubated for 90 mins
T2 sequence (P0AEK4 whole entry): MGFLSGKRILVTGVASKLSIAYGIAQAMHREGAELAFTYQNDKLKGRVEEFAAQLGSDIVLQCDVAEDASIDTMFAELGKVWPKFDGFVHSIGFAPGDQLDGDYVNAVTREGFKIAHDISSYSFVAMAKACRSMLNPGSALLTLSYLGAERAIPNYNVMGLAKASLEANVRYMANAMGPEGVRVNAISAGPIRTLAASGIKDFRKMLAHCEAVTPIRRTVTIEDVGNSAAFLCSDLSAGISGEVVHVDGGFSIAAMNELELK
Outline: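 Recombinant C-terminal 6-His-tagged E. coli FabI (40 nM) in 50 mM Hepes pH 7.5, 100 μM DTT, 0.006% Triton X-100. Enzyme preincubated with 20 μM NADH, 10 μM NAD+ and inhibitor in DMSO for 90 min at room temperature. Reaction started with 50 μM crotonoyl-CoA. 6–10 concentrations; IC50 by Langmuir fit.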

| SMILES | MIC (Escherichia coli) [µg/mL] | MIC (Streptococcus pneumoniae) [µg/mL] | IC50 [2] [nM] | MIC (Staphylococcus aureus) [µg/mL] | MIC (Enterococcus faecalis) [µg/mL] | IC50 [3] [nM] | CC50 [1] [µg/mL] |
| --- | --- | --- | --- | --- | --- | --- | --- |
| CCc1ccc(Oc2ccc(C(=O)CCCO)cc2)c(O)c1 | 4 (≈ 13.3 µM) | 16 (≈ 53.3 µM) | 48 | 0.062 (≈ 0.206 µM) | > 32 |  | 16 (≈ 53.3 µM) |
| CCc1cc(O)c(Oc2ccc(C(=O)NC)cc2F)cc1F | 8 (≈ 26 µM) | > 32 | 82 | 1 (≈ 3.25 µM) | > 32 |  | > 32 |
| CCc1ccc(Oc2ccc(NS(=O)(=O)C3CC3)cc2F)c(O)c1 | 16 (≈ 45.5 µM) | > 32 |  | 1 (≈ 2.85 µM) | > 32 | 2300 |  |
| CCc1cc(OC)c(Oc2ccc(C(N)=O)cc2F)cc1F | > 32 | > 32 | 21000 | > 32 | > 32 |  | > 32 |
| CCc1ccc(Oc2ccc(C(=O)N3CCNC(=O)C3)cc2F)c(O)c1 | 8 (≈ 22.3 µM) | > 32 | 28 | 1 (≈ 2.79 µM) | > 32 |  | > 32 |
| CCc1cc(O)c(Oc2ccc(C#N)cc2F)cc1F | 1 (≈ 3.63 µM) | 8 (≈ 29.1 µM) | 31 | 0.062 (≈ 0.225 µM) | 32 (≈ 116 µM) |  | 16 (≈ 58.1 µM) |
| CCCNc1ccc(Oc2ccc(CC)cc2O)c(F)c1 | 16 (≈ 55.3 µM) | 16 (≈ 55.3 µM) |  | 0.25 (≈ 0.864 µM) | > 32 | 850 |  |
| CCc1ccc(Oc2ccccc2N)c(O)c1 | 4 (≈ 17.4 µM) | > 32 |  | 0.25 (≈ 1.09 µM) | > 32 | 160 |  |
| CCc1ccc(Oc2cc(C)ccc2N)c(O)c1 | 16 (≈ 65.8 µM) | 16 (≈ 65.8 µM) |  | 1 (≈ 4.11 µM) | > 32 | 42000 |  |
| CCc1ccc(Oc2ccccc2NC)c(O)c1 | > 32 | > 32 |  | 4 (≈ 16.4 µM) | > 32 | 112000 |  |
| CCc1ccc(Oc2ccc(C(C)=O)cc2F)c(O)c1 | 1 (≈ 3.65 µM) | 16 (≈ 58.3 µM) |  | 0.062 (≈ 0.226 µM) | 16 (≈ 58.3 µM) | 110 |  |
| CCc1cc(O)c(Oc2ccc(C(=O)O)cc2F)cc1F | > 32 | > 32 | 180 | 8 (≈ 27.2 µM) | > 32 |  | > 32 |
| CCc1cc(O)c(Oc2ccccc2F)cc1F | 0.25 (≈ 0.999 µM) | 32 (≈ 128 µM) | 8 | 0.031 (≈ 0.124 µM) | 32 (≈ 128 µM) |  | 16 (≈ 63.9 µM) |
| CCc1ccc(Oc2ccc(N3CC(CNC(C)=O)OC3=O)cc2F)c(O)c1 (centres undefined) | > 32 | > 32 |  | 4 (≈ 10.3 µM) | > 32 | 6100 |  |
| CCc1ccc(Oc2ccc(NCCCO)cc2F)c(O)c1 | 16 (≈ 52.4 µM) | > 32 |  | 0.25 (≈ 0.819 µM) | > 32 | 1000 |  |
| Cc1ccc(-c2ccc(Oc3cccc(F)n3)c(O)c2)cc1 | 8 (≈ 27.1 µM) | 16 (≈ 54.2 µM) |  | 8 (≈ 27.1 µM) | > 32 | 6500 |  |
| CCc1ccc(Oc2ccc(S(N)(=O)=O)cc2F)c(O)c1 | 1 (≈ 3.21 µM) | > 32 |  | 0.25 (≈ 0.803 µM) | > 32 | 860 |  |
| CCc1ccc(Oc2ccc(/C(C)=N/OC)cc2F)c(O)c1 | > 32 | 16 (≈ 52.7 µM) |  | 1 (≈ 3.3 µM) | > 32 | 14000 |  |
| CCc1ccc(Oc2ccc(S(C)(=O)=O)cc2)c(O)c1 | 16 (≈ 54.7 µM) | > 32 |  | 0.25 (≈ 0.855 µM) | > 32 | 810 |  |
| CCc1cc(O)c(Oc2cccnc2N)cc1F | 0.25 (≈ 1.01 µM) | > 32 | 56 | 0.5 (≈ 2.01 µM) | > 32 |  |  |
| CCc1cc(O)c(Oc2ccc[nH]c2=O)cc1F | > 32 | > 32 | > 100000 | > 32 | > 32 |  |  |
| CCc1ccc(Oc2ccc(S(=O)(=O)CCC3OCCO3)cc2)c(O)c1 | 16 (≈ 42.3 µM) | > 32 |  | 0.25 (≈ 0.661 µM) | > 32 | 380 |  |
| CCCNS(=O)(=O)c1ccc(Oc2ccc(CC)cc2O)c(F)c1 | 4 (≈ 11.3 µM) | 16 (≈ 45.3 µM) |  | 0.062 (≈ 0.175 µM) | > 32 | 240 |  |
| Oc1cc(Cl)ccc1Oc1ccc(Cl)cc1Cl [TRICLOSAN] | 0.125 (≈ 0.432 µM) | 8 (≈ 27.6 µM) |  | 0.031 (≈ 0.107 µM) | 2 (≈ 6.91 µM) |  | 2 (≈ 6.91 µM) |
| CCc1ccc(Oc2ccc(S(=O)(=O)NCCc3ccccn3)cc2F)c(O)c1 | 16 (≈ 38.4 µM) | > 32 |  | 0.25 (≈ 0.6 µM) | > 32 | 150 |  |
| CCc1cc(O)c(Oc2cccnc2F)cc1F | 0.25 (≈ 0.995 µM) | > 32 | 13 | 0.062 (≈ 0.247 µM) | > 32 |  |  |
| CCc1ccc(Oc2ccc(S(C)(=O)=O)cc2F)c(O)c1 | 1 (≈ 3.22 µM) | > 32 |  | 0.25 (≈ 0.806 µM) | > 32 | 140 |  |
| CCc1cc(O)c(Oc2ccc(C(=O)N3CCNC(=O)C3)cc2F)cc1F | 4 (≈ 10.6 µM) | > 32 |  | 0.25 (≈ 0.664 µM) | > 32 |  | > 32 |
| CCc1ccc(Oc2ccc(S(=O)(=O)NCCO)cc2F)c(O)c1 | 16 (≈ 45 µM) | > 32 |  | 0.25 (≈ 0.703 µM) | > 32 | 1200 |  |

Further lines, with some results ahead:

| MIC (Escherichia coli) [µg/mL] | MIC (Streptococcus pneumoniae) [µg/mL] | IC50 [2] [nM] | MIC (Staphylococcus aureus) [µg/mL] | MIC (Enterococcus faecalis) [µg/mL] | IC50 [3] [nM] | SMILES | CC50 [1] [µg/mL] |
| --- | --- | --- | --- | --- | --- | --- | --- |
| 4 (≈ 13.9 µM) | > 64 |  | 0.25 (≈ 0.87 µM) | > 32 |  | Oc1cc(CC(F)(F)F)ccc1Oc1cccc(F)n1 |  |
| 16 (≈ 55.9 µM) | > 32 |  | 4 (≈ 14 µM) | > 32 | 5200 | Oc1cc(Cn2cncn2)ccc1Oc1cccc(F)n1 |  |
| > 32 | > 32 |  | 4 (≈ 17 µM) | > 32 | 29000 | OCc1ccc(Oc2cccc(F)n2)c(O)c1 |  |
| 16 (≈ 64.2 µM) | > 32 |  | 4 (≈ 16 µM) | > 32 | 14000 | COCc1ccc(Oc2cccc(F)n2)c(O)c1 |  |
| 4 (≈ 17.1 µM) | > 64 |  | 0.25 (≈ 1.07 µM) | > 32 | 590 | CCc1ccc(Oc2cccc(F)n2)c(O)c1 |  |
| 4 (≈ 15.5 µM) | > 32 |  | 0.25 (≈ 0.968 µM) | > 32 | 230 | CCCc1ccc(Oc2ccc(OC)cc2)c(O)c1 |  |
| 16 (≈ 52.8 µM) | > 32 |  | 1 (≈ 3.3 µM) | > 32 | 3400 | Oc1cc(C(O)C(F)(F)F)ccc1Oc1cccc(F)n1 (centres undefined) |  |
| 0.25 (≈ 1.04 µM) | 64 (≈ 267 µM) |  | 0.25 (≈ 1.04 µM) | > 32 | 550 | Oc1cc(Cl)ccc1Oc1cccc(F)n1 |  |
| > 32 | > 32 |  | 4 (≈ 12.7 µM) | > 32 | 6900 | Oc1cc(CCCn2cncn2)ccc1Oc1cccc(F)n1 |  |
| 16 (≈ 73 µM) | > 32 |  | 4 (≈ 18.2 µM) | > 32 | 3500 | Cc1ccc(Oc2cccc(F)n2)c(O)c1 |  |
| 4 (≈ 15.3 µM) | > 32 |  | 1 (≈ 3.83 µM) | > 32 | 570 | CC(C)Cc1ccc(Oc2cccc(F)n2)c(O)c1 |  |
| > 32 | > 32 |  | 16 (≈ 56.1 µM) | > 32 | 56000 | Oc1cc(Cn2ccnc2)ccc1Oc1cccc(F)n1 |  |
| > 32 | > 32 |  | 16 (≈ 56.1 µM) | > 32 | 44000 | CCCc1ccc(Oc2cccc(NC(C)=O)c2)c(O)c1 |  |
| 16 (≈ 56.1 µM) | > 32 |  | 1 (≈ 3.51 µM) | > 32 |  | Oc1cc(C(F)=C(F)F)ccc1Oc1cccc(F)n1 |  |
| 4 (≈ 16.2 µM) | 64 (≈ 259 µM) |  | 0.25 (≈ 1.01 µM) | > 32 |  | CCCc1ccc(Oc2cccc(F)n2)c(O)c1 |  |
| 16 (≈ 61.9 µM) | > 32 |  | 1 (≈ 3.87 µM) | > 32 | 3100 | CCCc1ccc(Oc2cccc(OC)c2)c(O)c1 |  |
| 1 (≈ 3.52 µM) | 64 (≈ 225 µM) |  | 0.25 (≈ 0.88 µM) | > 32 | 120 | Oc1cc(Br)ccc1Oc1cccc(F)n1 |  |
